zVAD death inh – L929 zVAD cell death inhibition; viability rescue, % at 10 µM; L929 zVAD necroptosis rescue, ATP luminescence, 24 h; with zVAD 60 µM; AID 1377; hit rate 0.38% among 220,000;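 active = activation, scaled between plate controls, above about 75%, limit read from the data; inactive = activation under that limit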;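 also: 0% = zVAD with DMSO and 100% = DMSO alone without zVAD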
TNAP act hi DEA – activators of human TNAP at high phosphate acceptor concentration; purified TNAP, CDP-star luminescence, 1 M DEA, 30 min; hits give high values; 0 = EDTA background, 1 = DMSO-only activity; activation factor at 20 µM; 200,000 tested, under 10 active; AID 1136;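 active = activation factor at least 2 at 20 µM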
Target sequence (P05186 whole entry, looked up): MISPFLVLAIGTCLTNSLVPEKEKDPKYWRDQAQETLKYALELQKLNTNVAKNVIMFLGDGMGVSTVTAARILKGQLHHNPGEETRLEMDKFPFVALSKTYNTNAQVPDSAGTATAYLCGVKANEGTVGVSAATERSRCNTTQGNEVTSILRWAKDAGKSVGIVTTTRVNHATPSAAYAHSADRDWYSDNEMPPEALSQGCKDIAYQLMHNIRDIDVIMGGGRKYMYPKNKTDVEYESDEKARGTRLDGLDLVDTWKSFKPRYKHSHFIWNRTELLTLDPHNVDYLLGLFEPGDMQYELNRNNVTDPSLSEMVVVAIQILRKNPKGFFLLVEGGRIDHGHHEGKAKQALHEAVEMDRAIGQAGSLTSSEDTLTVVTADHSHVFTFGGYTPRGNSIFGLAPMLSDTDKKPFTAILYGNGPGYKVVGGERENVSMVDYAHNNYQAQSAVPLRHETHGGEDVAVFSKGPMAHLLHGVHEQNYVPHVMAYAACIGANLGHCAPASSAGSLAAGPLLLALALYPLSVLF
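system = human TNAP | amount = enzyme diluted 1/800 final | reagent = 100 µM CDP-star substrate | signal = luminescent substrate turnover signal | dosing = one dose, 20 µM | benchmarks = EDTA negative control, DMSO positive control | measure = activation factor | timing = 30 min reaction, room temperature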
TNF death inh – blocks TNF-alpha induced death of Jurkat FADD-/- cells. Jurkat FADD-/- TNF necroptosis rescue, ATP luminescence, 24 h; 0 = TNF only, 100 = no-TNF cells. activation (protection from cell death), % at 10 µM. hit rate 0.068% among 220,000. AID 463075;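 active = activation, meaning protection from cell death, of at least 50% relative to plate controls; inactive = activation below 50%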;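 also: necroptosis triggered by 40 ng/mL TNF-alpha added together with compound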
TNAP inh no acc – blocks human TNAP activity with no phosphate acceptor present | purified TNAP, CDP-star luminescence, 30 min | hit rate 0.26% among 200,000 | inhibition, % at 20 µM;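 active = tissue-nonspecific alkaline phosphatase inhibition above about 50% at 20 µM in the single-dose screen, limit read from the data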;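 also: 0% = DMSO negative control and 100% = EDTA positive control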
SDO1 yeast rescue – compounds rescuing growth of sdo1-depleted yeast, bone marrow failure model; S. cerevisiae sdo1-depleted JHY4D growth rescue, OD600 30 h; hits give high values; pdr5 snq2 efflux-pump mutant strain; z-score at 10 µM; hit rate 0.21% among 140,000; AID 817;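 active = z-score above 3 at both the 24 hr and the 30 hr optical density reads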;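 also: z-score against mean and SD of all compound wells on the same plate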
TNAP inh hi DEA – inhibitors of human TNAP at high phosphate acceptor concentration; purified TNAP, CDP-star luminescence, 1 M DEA; inhibition, % at 20 µM; hit rate 0.03% among 200,000;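 active = over 50% inhibition of tissue-nonspecific alkaline phosphatase at 20 µM in the single-dose screen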;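 also: plate controls were DMSO wells for no effect and EDTA-quenched wells as full inhibition for full effect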
zVAD death conf – confirmed blocker of zVAD induced death in L929 cells; L929 zVAD-induced necroptosis rescue, ATP luminescence, 24 h; activation (protection from necroptosis), % at 10 µM; shares compounds with zVAD death inh; hit rate 16% among 760;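 active = mean protection from necroptosis of at least 50% over duplicate tests; inactive = mean protection below 50%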;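 also: 0% = cells with zVAD alone and 100% = vehicle cells without zVAD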
Active calls of the source: *; / = no result shown. In the library only some 0.81% were active in any assay of this set; here they are far more common.

SMILES | zVAD death inh | TNAP act hi DEA | TNF death inh | TNAP inh no acc | SDO1 yeast rescue | TNAP inh hi DEA | zVAD death conf
O=C(Cn1nnc(-c2ccc(Cl)cc2)n1)NCC1CCCCC1 | 88* | 1.1 | -4 | -8 | -1.4 | -5 | 44
c1ccc(N2CCN(Cc3cn4cccnc4n3)CC2)cc1 | 0 | 1.1 | 0 | -12 | -0.49 | -7 | /
Cn1nc(C(C)(C)C)cc1NC(=O)Nc1ccc(F)cc1F | 9 | / | 3 | / | / | / | /
O=C(Cc1ccc(Cl)cc1)N/N=C1\CCCc2ccccc21 | 1 | 1 | -5 | -1 | -0.34 | 2 | /
O=C(N/N=C\c1cccc(Cl)c1)c1n[nH]c2c1CCCC2 | 83* | 1 | 6 | -82 | -1.1 | 0 | 28
COc1ccc(CC(=O)Nc2ccc(-c3cn4cccc(C)c4n3)cc2)cc1OC | -1 | 1.1 | -2 | -28 | -0.11 | -6 | /
Cc1ccc(CC2CC(=O)N(CCc3ccc4c(c3)OCO4)C2=O)cc1 (stereo unspecified) | 0 | 1.1 | -3 | -15 | -1.8 | -10 | /
CN(C)S(=O)(=O)c1ccc(NC(=O)COC(=O)C2COc3ccccc3O2)cc1 (stereo unspecified) | 0 | 1 | 0 | -8 | / | -2 | /
N#CCCCN1C(=O)C(O)(CC(=O)c2ccc3c(c2)OCCO3)c2ccccc21 (stereo unspecified) | -1 | 1 | -1 | -5 | 1 | -2 | /
Cc1[nH]c(=O)[nH]c(=O)c1S(=O)(=O)NCCc1ccc(S(N)(=O)=O)cc1 | 2 | 1 | 3 | 0 | 1.5 | -4 | /
O=C(NNC(=O)C1CCN(Cc2ccc(F)cc2Cl)CC1)Nc1ccc([N+](=O)[O-])cc1 | 1 | 1.1 | 4 | -14 | / | -6 | /
COc1ccc(NC(=S)NNC(=S)Nc2cccc(C(F)(F)F)c2)cc1 | 77* | / | 0 | / | / | / | 6
O=C(COc1ccccc1F)NC12CC3CC(CC(C3)C1)C2 | 2 | / | 3 | / | / | / | /
CC(=O)N(C)c1ccc(NC(=O)Nc2ccc(C)cc2)cc1 | 77* | 1 | -1 | -10 | / | -2 | 37
Cc1ccc(/C=N/N(Cc2ccccc2)c2ccccc2)o1 | 1 | 1 | -2 | 1 | / | -4 | /
CCN(CCO)c1ccc(N=Nc2cc(C)[nH]n2)cc1 | 85* | / | 26 | / | / | / | 34
CC(C)(C)c1csc(N/N=C/c2cccnc2)n1 | 77* | 1 | 0 | -2 | / | 4 | 6
CC1CN(S(=O)(=O)c2ccc(C(=O)Nc3nccs3)cc2)CC(C)O1 (stereo unspecified) | 84* | / | 23 | / | / | / | 5
CCCCCc1nc2c(c(=O)c3ccccc3n2C)c(=O)n1Cc1ccc(OC)cc1 | 1 | / | -4 | / | / | / | /
O=C(Nc1cccc(Oc2ccc3c(c2)C(=O)NC3=O)c1)c1cccs1 | 87* | 1 | 0 | -2 | -0.58 | 0 | 43
C#CCn1cnc2c(cnn2-c2ccc(C)c(C)c2)c1=O | 0 | 0.9 | -2 | -1 | 0.63 | 5 | /
COCCNC(=O)NC12CC3CC(CC(C3)C1)C2 | 4 | 1 | 1 | -11 | / | -2 | /
Cn1c(=O)n(C)c2cc(NC(=O)CCl)ccc21 | 83* | 1 | 4 | -9 | -0.11 | -3 | 25
COc1ccc(CC(=O)Nc2ccc(-c3cn4ccc(C)cc4n3)cc2)cc1 | 81* | 1 | 2 | -15 | -0.48 | -4 | 24
CCCC(=O)Nc1cccc(C(=O)Nc2nccs2)c1 | 98* | 1 | 13 | -3 | 0.27 | 1 | 35
SMILES | zVAD death inh | TNAP act hi DEA | TNF death inh | TNAP inh no acc | SDO1 yeast rescue | TNAP inh hi DEA | zVAD death conf
O=C(COc1cccc(NC(=O)c2cccs2)c1)c1ccc(F)cc1 | 4 | 1 | 6 | 0 | -1.3 | 0 | /
CC(=O)N(C(C)=O)c1ncc2c([nH]c3ccccc32)c1C#N | 87* | 1.1 | -11 | -1 | 1 | -9 | 44
Cc1cc(NC(=O)c2ccccc2[N+](=O)[O-])ccc1Br | 2 | 1 | 1 | 0 | / | -4 | /
COC(=O)c1ccn(Cc2ccccc2Cl)n1 | 90* | 1.1 | 100* | -14 | / | -6 | 81*
O=C(O)c1ccc(N/N=C/c2cc3cc4c(cc3nc2Cl)OCCO4)cc1 | 2 | / | -7 | / | / | / | /
O=C(COc1ccccc1-c1ccccc1)NNC(=O)NC1CCCCC1 | 0 | 1 | 0 | -56 | / | -3 | /
CC1CCC2(CC1)NC(=O)N(Cc1cc(=O)n3ccsc3n1)C2=O (stereo unspecified) | 1 | / | 1 | / | / | / | /
COc1ccc(S(=O)(=O)c2cnc3ccccc3n2)cc1 | 76* | 1 | 21 | -5 | / | -2 | 1
Cc1[nH][nH]c(=O)c1C(c1c(C)[nH][nH]c1=O)c1cn(C)c2ccccc12 | 80* | 0.7 | -3 | 45 | / | 32 | 23
CC(=O)Nc1ccc(C(=O)CSc2ncn(-c3ccccc3)n2)cc1 | 80* | 1 | -5 | -8 | 0.43 | -4 | 1
CN(C)S(=O)(=O)c1cccc(NC(=O)CCSc2ccc(Cl)cc2)c1 | 77* | 1 | -3 | -18 | -1.1 | 0 | 42
COC(=O)/C=C/c1ccsc1NC(C)=O | 0 | 1 | 2 | -9 | 0.74 | -4 | /
N#CCCCN1C(=O)C(=C(C#N)C#N)c2ccccc21 | 76* | 1 | -1 | -5 | / | -2 | 0
CNC[C@H](O)c1cccc(O)c1 | 3 | 1 | 0 | -6 | 1.2 | 3 | /
C/C(CCc1ccccc1)=N/NC(=O)C(=O)NC(C)c1ccccc1 (stereo unspecified) | 6 | 1 | 1 | -3 | / | 2 | /
O=C(Cn1nnc(-c2ccc(Cl)cc2)n1)NC1CC2CCC1C2 (stereo unspecified) | 83* | 1.1 | 1 | -18 | -1.6 | -8 | 10
COc1ccc(-c2onc3ccc(Cl)cc23)cc1OC | 75* | / | -6 | / | / | / | /
O=C(Nc1nccs1)c1cc2c(s1)-c1ccccc1OC2 | 98* | 1.1 | 22 | -20 | -0.26 | -7 | 49
Cc1ccc2[nH]c(=O)c(CN(Cc3ccccc3Cl)C(=O)N3CCOCC3)cc2c1 | 0 | 1 | -6 | -2 | -0.07 | 1 | /
CC(=O)Nc1ccc(C2(c3ccc(NC(C)=O)cc3)C(=O)Nc3ccccc32)cc1 | 1 | 1 | -1 | -13 | / | 0 | /
C/C(CC(=O)NC(C)C)=N\NC(=O)C(c1ccccc1)c1ccccc1 | 82* | 1 | 30 | -7 | / | -4 | 40
C#CCOC(=O)Nc1ccc(OCC(F)(F)F)nc1 | 0 | / | 0 | / | / | / | /

From PubChem BioAssay
